Publication PMC3268775 (Journal of the American Chemical Society, 2012)
Numbered stars: 1 amine (or outer) side, 2 acyl side, 3 side chain; on linkers, the order of the positions; unused ones are H or OH. Square brackets hold non-standard residues; d marks the D form. Peptide text beside a SMILES is read from it. * marks the point of attachment. Isonicotinoyl(2-(4-Me-2-Py)) = Cc1ccnc(-c2cc(C(=O)*)ccn2)c1; X1 = O=C([C@H](Cc1c(F)cc(O)c(F)c1F)N[*:1])[*:2]

Tests used:
[1] = Flash-quench transient absorption: •F3Y radical of free peptide; type: physicochemical
In short: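 Free Re-labelled test peptide (50 μM) with 1 mM Ru(NH3)6Cl3 flash quencher, 1 mM CDP and 3 mM ATP in 50 mM borate, pH 8.3, 15 mM MgSO4, 5% glycerol. Samples were equilibrated 3 min at 23 °C and flowed through the cuvette, then excited with a 7 ns 355 nm pulse. Spectra averaged three data sets with FFT noise filtering. Kinetic traces were fitted by weighted least squares; errors are one SD.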

Y731F-α2 [2] = molecular target: T1, Y731F-α2 (Escherichia coli, UniProt P00452, Y731F); experiment: Flash-quench transient absorption: •F3Y radical in presence of Y731F-α2; type: biochemical
T1 sequence (P00452 1-761 Y731F): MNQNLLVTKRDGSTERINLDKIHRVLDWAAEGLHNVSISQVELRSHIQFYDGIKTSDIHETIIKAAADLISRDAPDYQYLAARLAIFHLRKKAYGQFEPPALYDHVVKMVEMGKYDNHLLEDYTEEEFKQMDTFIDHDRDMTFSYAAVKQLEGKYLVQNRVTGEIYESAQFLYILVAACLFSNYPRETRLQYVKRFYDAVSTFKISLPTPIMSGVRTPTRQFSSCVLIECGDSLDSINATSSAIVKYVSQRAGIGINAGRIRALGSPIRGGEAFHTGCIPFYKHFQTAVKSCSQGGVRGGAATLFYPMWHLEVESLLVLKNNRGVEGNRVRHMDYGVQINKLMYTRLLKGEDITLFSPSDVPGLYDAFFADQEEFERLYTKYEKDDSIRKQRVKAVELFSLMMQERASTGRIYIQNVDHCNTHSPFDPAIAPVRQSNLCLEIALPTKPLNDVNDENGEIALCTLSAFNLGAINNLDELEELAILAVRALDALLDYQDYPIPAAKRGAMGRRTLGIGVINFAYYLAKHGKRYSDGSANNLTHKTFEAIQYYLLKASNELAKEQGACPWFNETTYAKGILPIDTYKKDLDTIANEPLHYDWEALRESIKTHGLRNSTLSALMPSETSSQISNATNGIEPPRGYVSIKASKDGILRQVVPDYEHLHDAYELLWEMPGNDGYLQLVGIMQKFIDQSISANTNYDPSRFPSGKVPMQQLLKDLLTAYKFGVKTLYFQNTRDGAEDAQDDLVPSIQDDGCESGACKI

[3] = Transient absorption of the charge-separated state, free peptide; type: physicochemical; settings: 50 μM peptide, 50 mM sodium borate pH 8.3, λexc 355 nm
In short: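 Transient absorption decays were read at 380, 480 (Re excited state), 525 (bpy anion) and 425 nm (F3Y radical). ΔOD came from PMT voltage against the pre-flash baseline. Short decays were fitted from the maximum-amplitude point, averaging 3–6 traces.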

[4] = [Re^I]* emission lifetime of peptide in solution; type: physicochemical
In short: (§1)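 Time-resolved [Re] emission, monitored at 610 nm. Samples held 10 μM Re-labelled test peptide, 200 μM Ru(NH3)6Cl3, 1 mM CDP and 3 mM ATP in 50 mM sodium borate, pH 8.3, 15 mM MgSO4, 5% glycerol. For the bound state, 20 μM His6-tagged E. coli α2 mutant was added. Samples were equilibrated 3 min at 23 °C and measured while flowing. Lifetimes came from weighted least-squares fits of averaged traces.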

Y731F-α2 [5] = molecular target: T1, Y731F-α2; experiment: [Re^I]* emission lifetime of peptide bound to Y731F-α2; type: binding; settings: 10 μM peptide, 20 μM α2, pH 8.3
In short: as §1

SMILES: CC[C@H](C)[C@H](NC(=O)[C@H](CCC(N)=O)NC(=O)CNC(=O)[C@@H](NC(=O)[C@H](CC(C)C)NC(=O)[C@H](Cc1c(F)cc(O)c(F)c1F)NC(=O)c1ccnc(-c2cc(C)ccn2)c1)C(C)C)C(=O)N[C@@H](CC(=O)O)C(=O)N[C@@H](CO)C(=O)N[C@@H](CCC(=O)O)C(=O)N[C@H](C(=O)N[C@@H](CC(=O)O)C(=O)N[C@H](C(=O)N[C@@H](CC(=O)O)C(=O)N[C@@H](CC(=O)O)C(=O)N[C@@H](CC(C)C)C(=O)N[C@@H](CO)C(=O)N[C@@H](CC(N)=O)C(=O)N[C@@H](Cc1ccccc1)C(=O)N[C@@H](CCC(N)=O)C(=O)N[C@@H](CC(C)C)C(=O)O)[C@@H](C)O)C(C)C [[Re]–F3Y–βC19] ({Isonicotinoyl(2-(4-Me-2-Py))}-[X1]LVGQIDSEVDTDDLSNFQL-OH; N-terminus and C-terminus assumed)
- fast time component, recombination of charge-separated state ([1]; flash quench, 20 mol equiv Ru(NH3)6Cl3, λdet 425 nm): 100 ns
- •F3Y lifetime τ395 ([1]; free peptide, 395 nm, monoexponential, 50 μM peptide, 1 mM Ru(NH3)6Cl3, 1 mM CDP, 3 mM ATP, 15 mM MgSO4, 5% glycerol, 50 mM borate pH 8.3, average of 3–6 data sets): 14.7 ± 0.2 μs
- •F3Y lifetime τ410 ([1]; free peptide, 410 nm, monoexponential, 50 μM peptide, 1 mM Ru(NH3)6Cl3, borate pH 8.3, average of 3–6 data sets): 13.5 ± 0.2 μs
- •F3Y lifetime τ425 ([1]; free peptide, 425 nm, monoexponential, 50 μM peptide, 1 mM Ru(NH3)6Cl3, borate pH 8.3, average of 3–6 data sets): 14.5 ± 0.4 μs
- photochemical yield of •F3Y formation ([1]; optimized flash-quench system, 20 mol equiv Ru(NH3)6Cl3, calculated, see SI): 4.9%
- radical lifetime change / radical injection (in words) (Y731F-α2 [2]; Y731F-α2): cannot competently inject the radical into α2
- •F3Y lifetime τ410 (Y731F-α2 [2]; Y731F-α2, 410 nm, monoexponential, 50 μM peptide, 100 μM α2, pH 8.3): 14.2 ± 0.2 μs
- •F3Y lifetime τ425 (Y731F-α2 [2]; Y731F-α2, 425 nm, monoexponential, 50 μM peptide, 100 μM α2, pH 8.3): 16.5 ± 0.4 μs
- portion of peptide N-terminus in the "on" conformer (Y731F-α2 [2]; Y731F-α2, from amplitude of the •F3Y lifetime): 20–30%
- radical lifetime change / radical injection (in words) (Y731F-α2 [2]; Y731F-α2, listed as [Re]–•F3Y–βC19): no significant change in radical lifetime
- decay time constant of transient signal, [Re^I]* ([3]; λdet 380 nm, 1 mM CDP, 3 mM ATP, 15 mM MgSO4, 5% glycerol): 60 ± 2 ns
- decay time constant of transient signal, [Re^I]* ([3]; λdet 480 nm): 61 ± 2 ns
- [Re^I]* emission decay, contribution of short component ([4]; pH 8.3, 22 ns component): 81%
- [Re^I]* emission decay, contribution of long component ([4]; pH 8.3, 58 ns component): 19%
- [Re^I]* emission lifetime, long component ([4]; pH 8.3, biphasic, [Re^I]* unchanged by proximal F3Y): 58 ns
- [Re^I]* emission lifetime, short component ([4]; pH 8.3, biphasic, quenching by deprotonated F3Y−): 22 ns
- [Re^I]* emission lifetime, "on" state (Y731F-α2 [5]): 29 ns
